In ChEMBL document CHEMBL1146497, “Antifouling activity of brominated cyclopeptides from the marine sponge Geodia barretti” (J Nat Prod, 2004):
The source made the active and inactive calls. The calls are words filed in the database; no cut-off is given here.

Columns and labels:
Type in all cases: functional, organism-based
Amphibalanus improvisus [1] = assay: Antifouling activity against Balanus improvisus […] assessed as inhibition of cyprid larval settlement at 0.1 to 10 uM after 3 to 4 days relative to control
Method in brief: (§1)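 Competent Balanus improvisus cyprids (20 ± 2 per dish) in 10 mL filtered seawater (0.2 µm) containing test substance, dissolved first in milliQ water. Four replicate dishes per concentration, with filtered-seawater dishes as controls. Settled, living unsettled and dead cyprids were scored as percentages.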

Amphibalanus improvisus [2] = assay: Antifouling activity against Balanus improvisus […] assessed as inhibition of cyprid larval settlement
Method in brief: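 Competent B. improvisus cyprids (20 ± 2 per dish) were exposed in 10 mL filtered seawater (0.2 µm), with four replicates and filtered-seawater controls. Test substances were dissolved in milliQ water and diluted into seawater as three tenfold concentration steps. Settled, living-unsettled and dead cyprids were scored as percentages.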

Amphibalanus improvisus [3] = assay: Antifouling activity against Balanus improvisus […] assessed as inhibition of cyprid larval settlement at 1.9 uM after 3 to 4 days relative to control; method in brief: as §1

Row | Compound | Activity (Amphibalanus improvisus [1]) | LC50 (Amphibalanus improvisus [2]) [µg/mL] | Activity (Amphibalanus improvisus [3])
1 | N=C(N)NCCC[C@H](N)C(=O)O | inactive |  | 
2 | NC(Cc1c[nH]c2ccc(Br)cc12)C(=O)O (racemic) | inactive |  | 
3 | tributyltin-oxide |  | 0.09 | 
4 | NC(Cc1c[nH]c2cc(Br)ccc12)C(=O)O (racemic) | inactive |  | 
5 | N=C(N)NCCCC1NC(=O)C(Cc2c[nH]c3cc(Br)ccc23)NC1=O.O=C(O)C(F)(F)F (stereo unspecified) | Active | 4 | 
6 | N=C(N)NCCC[C@@H]1NC(=O)/C(=C/c2c[nH]c3cc(Br)ccc23)NC1=O.O=C(O)C(F)(F)F | Active | 0.4 | Active
7 | N[C@@H](Cc1c[nH]c2ccccc12)C(=O)O | inactive |  | 
8 | NC(Cc1c[nH]c2cc(F)ccc12)C(=O)O (racemic) | inactive |  | 
